Here are results for 16 compounds from ChEMBL document CHEMBL1145243, “Synthesis and bladder smooth muscle relaxing properties of substituted 3-amino-4-aryl-(and aralkyl-)cyclobut-3-ene-1,2-diones” (Bioorg Med Chem Lett, 2005).

What is called IC50 is the point on the concentration scale where inhibition reaches its midpoint.

Format in all cases: functional
The species named for assay [1] is Rattus norvegicus. In words: In vitro inhibitory concentration required to relax KCl-induced contractions in rat bladder detrusor muscle strips.
Assay [2] is filed under the species Rattus norvegicus. In words: Percent of reversal of rat bladder detrusor muscle relaxation (resulting from compound treatment) by addition of glyburide.
For assay [3], the species on record is Rattus norvegicus. As to the kind of experiment: In vitro inhibitory concentration required to relax KCl-induced contractions in rat aortic rings. To be noted: Aorta. Put shortly:
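Rat aortic rings were contracted with KCl and then exposed to drug. The value is the drug concentration (μM) that relaxed the KCl-induced contraction by 50%, reported ± SE.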

Where [4] appears, read: Rattus norvegicus, read-out: IC50.

Take `COc1ccc(-c2c(NCC(C)c3ccccc3)c(=O)c2=O)cc1` (stereo not given): in the assay filed under Rattus norvegicus [1] (setting [4]), the half-maximal inhibitory concentration (IC50) was greater than 30 µM. The Reversal in the assay filed under Rattus norvegicus [2] stood at 0%.

As for `CCC(C)(C)/N=c1/c(-c2ccc(OC)cc2)c(O)c1=O`, the half-maximal inhibitory concentration (IC50) amounted to 2.5 µM in the assay listed under Rattus norvegicus [1] (setting [4]) and 37.6 µM in the assay listed under Rattus norvegicus [3]. Further, the Reversal in the assay listed under Rattus norvegicus [2] is on record as 0%.

Take `CC(Nc1c(/C=C/c2ccc(Br)cc2)c(=O)c1=O)C(C)(C)C` (stereo not given): in the assay filed under Rattus norvegicus [1] (setting [4]), the IC50 was greater than 30 µM. Also, the Reversal in the assay listed under Rattus norvegicus [2] amounted to 25%.

`CCC(C)(C)/N=c1/c(-c2cccc(OC)c2)c(O)c1=O`: the IC50 entry is “Contracted” in the assay listed under Rattus norvegicus [1] and greater than 30 µM in the assay filed under Rattus norvegicus [1] (setting [4]).

As to `CCC(C)(C)Nc1c(-c2ccc(OCCCc3ccccc3)cc2)c(=O)c1=O`, in the assay listed under Rattus norvegicus [1], the half-maximal inhibitory concentration (IC50) result is “Contracted”.

On to `COc1ccc(-c2c(NCCc3cccc(C(F)(F)F)c3)c(=O)c2=O)cc1`, for which the half-inhibitory concentration (IC50) in the assay filed under Rattus norvegicus [1] (setting [4]) was greater than 30 µM. The Reversal in the assay filed under Rattus norvegicus [2] turned out to be 0%.

For the compound `CC(=O)C(c1ccc(C(F)(F)F)cc1)c1c(NC(C)C(C)(C)C)c(=O)c1=O` (stereo not given), in the assay filed under Rattus norvegicus [1] (setting [4]), the half-inhibitory concentration (IC50) is 16.2 µM. Besides, the Reversal in the assay filed under Rattus norvegicus [2] is recorded as 0%.

As for `COc1ccc(Cc2c(NC(C)C(C)(C)C)c(=O)c2=O)cc1` (stereo not given), in the assay listed under Rattus norvegicus [1] (setting [4]), the 50% inhibitory concentration (IC50) was greater than 30 µM. The Reversal in the assay listed under Rattus norvegicus [2] amounted to 0%.

Turning to `COc1ccc(C(C(C)=O)c2c(NC(C)C(C)(C)C)c(=O)c2=O)cc1` (stereo not given), the IC50 in the assay listed under Rattus norvegicus [1] (setting [4]) was greater than 30 µM. Besides, the Reversal in the assay filed under Rattus norvegicus [2] turned out to be 0%.

As for `COc1ccc(-c2c(N(C)C(C)C)c(=O)c2=O)cc1`, the half-inhibitory concentration (IC50) in the assay listed under Rattus norvegicus [1] (setting [4]) amounted to 12 µM; in the assay filed under Rattus norvegicus [3], 46.2 µM. Also, in the assay listed under Rattus norvegicus [2], the Reversal stood at 0%.

In the case of `C[C@@H](Nc1c(Nc2ccc(C#N)cc2)c(=O)c1=O)C(C)(C)C`, the half-inhibitory concentration (IC50) was 0.37 µM in the assay listed under Rattus norvegicus [1] (setting [4]) and 0.064 µM in the assay listed under Rattus norvegicus [3]. In addition, the Reversal in the assay listed under Rattus norvegicus [2] is on record as 110%.

With `CCC(C)(C)Nc1c(-c2cccnc2)c(=O)c1=O`, in the assay filed under Rattus norvegicus [1] (setting [4]), the half-maximal inhibitory concentration (IC50) was greater than 30 µM. Besides, in the assay listed under Rattus norvegicus [2], the Reversal was 0%.

On to `CCc1cc(C#N)ccc1Nc1c(N[C@H](C)C(C)(C)C)c(=O)c1=O`, for which the IC50 in the assay filed under Rattus norvegicus [1] (setting [4]) was 0.09 µM; in the assay filed under Rattus norvegicus [3] it was 0.017 µM. Further, the Reversal in the assay listed under Rattus norvegicus [2] was found to be 77%.

Take `CC(Nc1c(Cc2ccc(C#N)cc2)c(=O)c1=O)C(C)(C)C` (stereo not given): the IC50 in the assay filed under Rattus norvegicus [1] (setting [4]) was greater than 30 µM. The Reversal in the assay listed under Rattus norvegicus [2] is 0%.

Take `COc1ccc(-c2c(NC(C)c3ccccc3)c(=O)c2=O)cc1` (stereo not given): the IC50 in the assay filed under Rattus norvegicus [1] (setting [4]) is 27 µM. Moreover, the Reversal in the assay listed under Rattus norvegicus [2] is reported as 0%.

For the compound `CC(Nc1c(/C=C/c2ccc(C#N)cc2)c(=O)c1=O)C(C)(C)C` (stereo not given), in the assay filed under Rattus norvegicus [1] (setting [4]), the IC50 came out at 2.94 µM. Moreover, the Reversal in the assay filed under Rattus norvegicus [2] is on record as 0%.
